The structures appear in SMILES notation. Values after ≈ are worked out from the molar mass of the structure shown. Some results are limits rather than exact numbers.

Consider 17 compounds from ChEMBL document CHEMBL5230166, “Novel quinoline-piperazine hybrids: the design, synthesis and evaluation of antibacterial and antituberculosis properties” (RSC Med Chem, 2023).

Common to all, as to type: functional
The test system of test [1] is Mycolicibacterium smegmatis. Put plainly: Antibacterial activity against Mycobacterium smegmatis ATCC 607 assessed as inhibition of bacterial growth incubated for 2 days by CLSI protocol based broth microdilution method. Particulars: ATCC 607, 48 h, time 2 day. In short, it runs like this:
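CLSI broth microdilution in Middlebrook 7H9 with 10% ADC. Compounds are dissolved in DMSO at 4.0 mg/mL (stock) and serially diluted from 64 to 0.015 µg/mL. Inoculum is ~10⁵ CFU/mL, checked by plating on 7H11 agar. Rifampin and levofloxacin are positive controls; drug-free broth with DMSO is the negative control. Growth inhibition is read after 2 days at 37 °C as MIC.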

Test [2] deals with Pseudomonas aeruginosa. Put plainly: Antibacterial activity against clinical isolate Pseudomonas aeruginosa AB 645 assessed as inhibition of bacterial growth incubated for 22 to 24 hrs. Particulars: time 22-24 hrs.
The test system of test [3] is Acinetobacter baumannii. Put plainly: Antibacterial activity against clinical isolate Acinetobacter baumannii BAA 747 assessed as inhibition of bacterial growth incubated for 22 to 24 hrs. Particulars: time 22-24 hrs.
The subject of test [4] is Staphylococcus aureus. Put plainly: Antibacterial activity against methicillin sensitive Staphylococcus aureus ATCC 29213 assessed as inhibition of bacterial growth incubated for 22 to 24 hrs. Particulars: time 22-24 hrs. The gist of the method: (§1)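 Broth MIC referenced to an earlier protocol. Inocula come from mid-log cultures sub-cultured on soybean casein digest agar, adjusted to McFarland (~10⁸ CFU/mL), then diluted to ~10⁵ CFU/mL. Compounds and controls are serially diluted from 64 to 0.03 µg/mL. Tested in triplicate, read after 22–24 h at 37 °C. MIC is the lowest concentration with no visible growth.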

In test [5] the test system is Klebsiella pneumoniae. Put plainly: Antibacterial activity against clinical isolate Klebsiella pneumoniae AB 356 assessed as inhibition of bacterial growth incubated for 22 to 24 hrs. Particulars: time 22-24 hrs.
Test [6] relates to Staphylococcus aureus. Put plainly: Antibacterial activity against methicillin resistant Staphylococcus aureus ATCC 33591 assessed as inhibition of bacterial growth incubated for 22 to 24 hrs. Particulars: time 22-24 hrs. In short, it runs like this:
(§2)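 Broth microdilution MIC. Strains were subcultured on Soybean Casein Digest Agar, and inocula were taken from mid-log culture, adjusted to McFarland (~10⁸ CFU/mL), then diluted to ~10⁵ CFU/mL. Serial dilutions ran from 64 to 0.03 µg/mL. Plates were incubated 22–24 h at 37 °C, in triplicate. MIC was the lowest concentration with no visible growth.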

For test [7], the system named is Enterococcus faecium. Put plainly: Antibacterial activity against Enterococcus faecium ATCC 49624 assessed as inhibition of bacterial growth incubated for 22 to 24 hrs. Particulars: time 22-24 hrs. In short, it runs like this:
as §1

Test [8] relates to Staphylococcus epidermidis. Put plainly: Antibacterial activity against clinical isolate methicillin resistant Staphylococcus epidermidis AB 735 assessed as inhibition of bacterial growth incubated for 22 to 24 hrs. Particulars: time 22-24 hrs.
Test [9] relates to Enterococcus faecalis. Put plainly: Antibacterial activity against vancomycin resistant Enterococcus faecalis ATCC 700802 assessed as inhibition of bacterial growth incubated for 22 to 24 hrs. Particulars: time 22-24 hrs. The gist of the method:
as §2

Test [10] deals with Escherichia coli. Put plainly: Antibacterial activity against clinical isolate Escherichia coli AB 117 assessed as inhibition of bacterial growth incubated for 22 to 24 hrs. Particulars: time 22-24 hrs.
The test system of test [11] is Mycobacterium tuberculosis. Put plainly: Antibacterial activity against Mycobacterium tuberculosis H37Rv ATCC 25618 assessed as inhibition of bacterial growth incubated for 2 days by CLSI protocol based broth microdilution method. Particulars: H37Rv ATCC 25618, 48 h, time 2 day.
The subject of test [12] is Moraxella catarrhalis. Put plainly: Antibacterial activity against Moraxella catarrhalis ATCC 25238 assessed as inhibition of bacterial growth incubated for 22 to 24 hrs. Particulars: time 22-24 hrs. The gist of the method:
as §1

With `COc1ccc2nc(CN3CCN(S(=O)(=O)c4ccc(NC(C)=O)cc4)CC3)cc(OC)c2c1`, the minimum inhibitory concentration (MIC) in test [1], in [2], in test [3], in [4], in test [5] and in [6] was above 64 µg/mL each time. Moreover, the MIC in test [7], in test [8], in test [9], in [10], in test [11] and in test [12] was above 64 µg/mL in each case.

Turning to `COc1ccc2nc(CN3CCN(S(=O)(=O)c4ccccc4C(F)(F)F)CC3)cc(OC)c2c1`, the minimal inhibitory concentration (MIC) in test [1] was above 64 µg/mL; in [2], above 64 µg/mL; in test [3], above 64 µg/mL; in test [4], 4 µg/mL (≈ 8.07 µM); in test [5], above 64 µg/mL; in test [6], 32 µg/mL (≈ 64.6 µM). The minimal inhibitory concentration (MIC) in test [7] is 8 µg/mL (≈ 16.1 µM); in test [8], 16 µg/mL (≈ 32.3 µM); in test [9], 64 µg/mL (≈ 129 µM); in test [10], 16 µg/mL (≈ 32.3 µM); in [11], above 64 µg/mL; in test [12], 1 µg/mL (≈ 2.02 µM).

For `COc1ccc2nc(CN3CCN(S(=O)(=O)c4cccs4)CC3)cc(OC)c2c1`, the minimal inhibitory concentration (MIC) is 32 µg/mL (≈ 73.8 µM) in test [1]; above 64 µg/mL in test [2]; above 64 µg/mL in test [3]; above 64 µg/mL in test [4]; above 64 µg/mL in [5]; above 64 µg/mL in test [6]. Besides, the minimal inhibitory concentration (MIC) in test [7], in [8], in [9], in test [10], in test [11] and in test [12] was above 64 µg/mL each time.

`COc1ccc2nc(CN3CCN(C(=O)c4ccccc4F)CC3)cc(OC)c2c1`: the MIC in test [1], in test [2], in test [3], in test [4], in test [5] and in test [6] was above 64 µg/mL throughout. Besides, the MIC in test [7], in [8], in [9], in test [10], in test [11] and in test [12] was above 64 µg/mL in each case.

Take `COc1ccc2nc(CN3CCN(S(=O)(=O)c4c(C)cc(C)cc4C)CC3)cc(OC)c2c1`: the minimal inhibitory concentration (MIC) in test [1], in [2], in test [3], in test [4], in test [5] and in [6] was above 64 µg/mL in each case. Moreover, the minimum inhibitory concentration (MIC) in test [7], in [8], in test [9], in [10], in test [11] and in test [12] was above 64 µg/mL each time.

On to `CNS(=O)(=O)N1CCN(Cc2cc(OC)c3cc(OC)ccc3n2)CC1`, for which the minimum inhibitory concentration (MIC) in [1], in test [2], in [3], in test [4], in [5] and in test [6] was above 64 µg/mL in each case. Also, the minimal inhibitory concentration (MIC) in test [7], in test [8], in test [9], in test [10], in [11] and in test [12] was above 64 µg/mL in each case.

With `COc1ccc2nc(CN3CCN(C(=O)c4ccc(Cl)c(Cl)c4)CC3)cc(OC)c2c1`, the minimal inhibitory concentration (MIC) in test [1], in test [2], in test [3], in test [4], in test [5] and in test [6] was above 64 µg/mL in each case. The MIC is above 64 µg/mL in [7]; above 64 µg/mL in [8]; above 64 µg/mL in [9]; above 64 µg/mL in test [10]; above 64 µg/mL in [11]; 64 µg/mL (≈ 139 µM) in test [12].

Take `COc1ccc2nc(CN3CCN(S(=O)(=O)c4cccc5ccccc45)CC3)cc(OC)c2c1`: the MIC in [1], in test [2], in test [3], in test [4], in test [5] and in test [6] was above 64 µg/mL in each case. Moreover, the minimal inhibitory concentration (MIC) in test [7], in test [8], in test [9], in [10], in [11] and in test [12] was above 64 µg/mL each time.

For the compound `COc1ccc2nc(CN3CCN(C(=O)c4c(Cl)cccc4Cl)CC3)cc(OC)c2c1`, the MIC in test [1], in [2], in [3], in [4], in test [5] and in test [6] was above 64 µg/mL in each case. Also, the MIC in test [7], in [8], in test [9], in [10], in [11] and in test [12] was above 64 µg/mL throughout.

For `COc1ccc2nc(CN3CCN(S(=O)(=O)c4c(F)c(F)c(F)c(F)c4F)CC3)cc(OC)c2c1`, the minimal inhibitory concentration (MIC) in test [1], in test [2], in test [3], in test [4], in [5] and in test [6] was above 64 µg/mL each time. Further, the MIC in test [7], in test [8], in test [9], in test [10], in [11] and in [12] was above 64 µg/mL in each case.

In the case of `COc1ccc2nc(CN3CCN(S(=O)(=O)c4ccc(F)cc4)CC3)cc(OC)c2c1`, the minimum inhibitory concentration (MIC) in test [1], in [2], in [3], in test [4], in [5] and in test [6] was above 64 µg/mL in each case. Besides, the MIC in test [7], in test [8], in [9], in [10], in test [11] and in test [12] was above 64 µg/mL each time.

As for `COc1ccc2nc(CN3CCN(C(=O)c4ccc(Cl)cc4Cl)CC3)cc(OC)c2c1`, the minimal inhibitory concentration (MIC) in test [1], in [2], in test [3], in test [4], in test [5] and in [6] was above 64 µg/mL in each case. The MIC in [7], in [8], in test [9], in test [10], in test [11] and in test [12] was above 64 µg/mL throughout.

Turning to `O=C(O)c1cn(C2CC2)c2cc(N3CCNCC3)c(F)cc2c1=O` [CIPROFLOXACIN], the MIC in test [4] came to 0.5 µg/mL (≈ 1.51 µM); in test [6] it was 1 µg/mL (≈ 3.02 µM); in [7], 2 µg/mL (≈ 6.04 µM); in test [9] it was 0.5 µg/mL (≈ 1.51 µM); in test [12], 0.03 µg/mL (≈ 0.0905 µM).

On to `C[C@H]1COc2c(N3CCN(C)CC3)c(F)cc3c(=O)c(C(=O)O)cn1c23.C[C@H]1COc2c(N3CCN(C)CC3)c(F)cc3c(=O)c(C(=O)O)cn1c23.O` [LEVOFLOXACIN], for which the MIC in [1] was 0.125 µg/mL; in test [11], 2 µg/mL.

Turning to `CC(=O)NC[C@H]1CN(c2ccc(N3CCOCC3)c(F)c2)C(=O)O1` [LINEZOLID], the MIC in test [2] is above 64 µg/mL; in test [3], above 64 µg/mL; in test [5], above 64 µg/mL; in test [7], 4 µg/mL (≈ 11.9 µM); in [8], 8 µg/mL (≈ 23.7 µM); in test [10] it was 8 µg/mL (≈ 23.7 µM). The MIC in test [12] is 4 µg/mL (≈ 11.9 µM).

Take `CO[C@H]1/C=C/O[C@@]2(C)Oc3c(C)c(O)c4c(O)c(c(/C=N/N5CCN(C)CC5)c(O)c4c3C2=O)NC(=O)/C(C)=C\C=C\[C@H](C)[C@H](O)[C@@H](C)[C@@H](O)[C@@H](C)[C@H](OC(C)=O)[C@@H]1C` [RIFAMPIN]: the results for the minimum inhibitory concentration (MIC) in [1] and in test [11] were 0.5 µg/mL (≈ 0.608 µM) and 4 µg/mL (≈ 4.86 µM), respectively.

As for `COc1cc(Cc2cnc(N)nc2N)cc(OC)c1OC` [TRIMETHOPRIM], the MIC in test [2] is above 8 µg/mL; in test [3], above 8 µg/mL; in test [4], 4 µg/mL (≈ 13.8 µM); in test [5], 2 µg/mL (≈ 6.89 µM); in test [6], 8 µg/mL (≈ 27.6 µM); in [7], 0.03 µg/mL (≈ 0.103 µM). Besides, the MIC in [8] is above 8 µg/mL; in test [9], 0.25 µg/mL (≈ 0.861 µM); in test [10], 16 µg/mL (≈ 55.1 µM); in test [12] it was 4 µg/mL (≈ 13.8 µM).
